Reference: ChEMBL document CHEMBL1811788, “Chaxamycins A-D, bioactive ansamycins from a hyper-arid desert Streptomyces sp” (2011)
≈ marks a conversion by molar mass, not a printed value.

How the values were obtained:
[1] = test system: Staphylococcus aureus; assay: Antibacterial activity against scottish methicillin-resistant Staphylococcus aureus isolate 161 (PF161d) isolated from patient buttock abscess after 18 hrs by microtiter plate reader assay; type: functional; conditions: isolate 161, 18 h
Procedure, shortened: (§1)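 S. aureus grown in Müller-Hinton broth to early stationary phase, diluted to OD650 = 0.0005. Broth microdilution in triplicate, with at least two independent cultures per strain. Test compound (32–0.016 μg/mL) and rifampicin control (0.03–0.001 μg/mL) dissolved in DMSO (up to 0.63%). Incubated 18 h at 37 °C, growth read at OD620. MIC taken as lowest concentration showing no growth versus MH broth control.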

[2] = test system: Staphylococcus aureus; assay: Antibacterial activity against scottish methicillin-resistant Staphylococcus aureus isolate 105 isolated from patient toe wound after 18 hrs by microtiter plate reader assay; type: functional; conditions: isolate 105, 18 h; procedure, shortened: as §1
[3] = test system: Staphylococcus aureus; assay: Antibacterial activity against scottish methicillin-resistant Staphylococcus aureus isolate 106 isolated from patient nasal swab after 18 hrs by microtiter plate reader assay; type: functional; conditions: isolate 106, 18 h; procedure, shortened: as §1
[4] = test system: Staphylococcus aureus; assay: Antibacterial activity against Staphylococcus aureus RN4220 after 18 hrs by microtiter plate reader assay; type: functional; conditions: RN4220, 18 h; procedure, shortened: as §1
[5] = test system: Staphylococcus aureus; assay: Antibacterial activity against epidemic methicillin-resistant Staphylococcus aureus isolate 16 isolated from patient graft wound after 18 hrs by microtiter plate reader assay; type: functional; conditions: isolate 16, 18 h; procedure, shortened: as §1
[6] = test system: Staphylococcus aureus; assay: Antibacterial activity against Staphylococcus aureus ATCC 25923 after 18 hrs by microtiter plate reader assay; type: functional; conditions: ATCC 25923, 18 h
[7] = test system: Staphylococcus aureus; assay: Antibacterial activity against scottish methicillin-resistant Staphylococcus aureus isolate 124 isolated from patient open wound after 18 hrs by microtiter plate reader assay; type: functional; conditions: isolate 124, 18 h; procedure, shortened: as §1
[8] = test system: Staphylococcus aureus; assay: Antibacterial activity against epidemic methicillin-resistant Staphylococcus aureus isolate 15 isolated from patient urine infection after 18 hrs by microtiter plate reader assay; type: functional; conditions: isolate 15, Urine; procedure, shortened: as §1
[9] = test system: Staphylococcus aureus; assay: Antibacterial activity against scottish methicillin-resistant Staphylococcus aureus isolate 116 isolated from patient knee abscess after 18 hrs by microtiter plate reader assay; type: functional; conditions: isolate 116, Knee; procedure, shortened: as §1
[10] = test system: Staphylococcus aureus; assay: Antibacterial activity against scottish methicillin-resistant Staphylococcus aureus isolate 161 (PF161) isolated from patient thigh abscess after 18 hrs by microtiter plate reader assay; type: functional; conditions: isolate 161, Thigh muscle; procedure, shortened: as §1
[11] = test system: Staphylococcus aureus; assay: Antibacterial activity against scottish methicillin-resistant Staphylococcus aureus […] isolated from patient arm cellulitis after 18 hrs by microtiter plate reader assay; type: functional; conditions: isolate 153, 18 h; procedure, shortened: as §1
[12] = test system: Escherichia coli; assay: Antibacterial activity against Escherichia coli ATCC 25922 by agar diffusion method with regression line analysis
[13] = test system: Staphylococcus aureus; assay: Antibacterial activity against scottish methicillin-resistant Staphylococcus aureus isolate 126 isolated from patient nasal swab after 18 hrs by microtiter plate reader assay; type: functional; conditions: isolate 126, 18 h; procedure, shortened: as §1

| Structure (SMILES) | MIC [1] | MIC [2] | MIC [3] | MIC [4] | MIC [5] | MIC [6] | MIC [7] | MIC [8] | MIC [9] | MIC [10] | MIC [11] | MIC [12] | MIC [13] |
| --- | --- | --- | --- | --- | --- | --- | --- | --- | --- | --- | --- | --- | --- |
| CC(=O)O[C@H]1[C@H](C)[C@H](O)[C@H](C)[C@@H](O)[C@@H](C)/C=C/C=C\C(=O)NC2=C(C)C(=O)c3c(c(O)c(C)c4c3[C@H](O)[C@](C)(O/C=C/[C@H](O)[C@H]1C)O4)C2=O [CHAXAMYCIN D] | 0.25 µg/mL (≈ 0.366 µM) | 0.13 µg/mL (≈ 0.19 µM) | 0.25 µg/mL (≈ 0.366 µM) | 0.06 µg/mL (≈ 0.0878 µM) | > 32 µg/mL | 0.05 µg/mL (≈ 0.0731 µM) | 0.13 µg/mL (≈ 0.19 µM) | 0.06 µg/mL (≈ 0.0878 µM) | 0.13 µg/mL (≈ 0.19 µM) | 0.13 µg/mL (≈ 0.19 µM) | 0.25 µg/mL (≈ 0.366 µM) | 1.21 µg/mL (≈ 1.77 µM) | 0.13 µg/mL (≈ 0.19 µM) |
| CO[C@H]1/C=C/O[C@@]2(C)Oc3c(C)c(O)c4c(O)c(c(/C=N/N5CCN(C)CC5)c(O)c4c3C2=O)NC(=O)/C(C)=C\C=C\[C@H](C)[C@H](O)[C@@H](C)[C@@H](O)[C@@H](C)[C@H](OC(C)=O)[C@@H]1C [RIFAMPIN] |  | 0.002 µg/mL (≈ 0.00243 µM) | 0.004 µg/mL (≈ 0.00486 µM) | 0.002 µg/mL (≈ 0.00243 µM) | 4 µg/mL (≈ 4.86 µM) |  |  | 0.002 µg/mL (≈ 0.00243 µM) | 0.002 µg/mL (≈ 0.00243 µM) |  |  |  |  |
